# Reference: ChEMBL document CHEMBL3997809, “Design and synthesis of a new series of 3,5-disubstituted isoxazoles active against Trypanosoma cruzi and Leishmania amazonensis” (Eur J Med Chem, 2017)
# Activity calls are given as the source filed them. The calls are words filed in the database; no cut-off is given here.
# What was measured:
# Trypanosoma cruzi [1] = assay: Growth inhibition of Trypanosoma cruzi Tulahuen amastigote forms infected in human THP1 cells at 100 uM after 48 hrs relative to control; type: functional; settings: THP-1, 48 h, read-out: GI
# How it was run: (§1)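 PMA-differentiated THP-1 macrophages (4.0 × 10^4 cells/well, 100 ng/ml, 72 h) infected with trypomastigotes at 2:1 parasite/cell overnight at 37 °C. Washed, then 24 h more for amastigote transformation. Compounds added in triplicate for 48 h at 37 °C, 5% CO2. Read-out: CPRG 100 µM with 0.1% NP-40 for 16 h, OD 570/630 nm. Negative control DMSO 1%.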
# Trypanosoma cruzi [2] = assay: Trypanocidal activity against Trypanosoma cruzi Tulahuen amastigote forms infected in human THP1 cells after 48 hrs; type: functional, cell-based; settings: THP-1, 48 h; how it was run: as §1
# Trypanosoma cruzi [3] = assay: Trypanocidal activity against Trypanosoma cruzi Tulahuen trypomastigote forms at 3.9 to 250 uM after 72 hrs by MTT assay; type: functional
# How it was run: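 Culture-derived Tulahuen trypomastigotes raised from infected L929 cells, 1.5 × 10^6 parasites/well. Compounds serially diluted from 250 to 3.9 µM, incubated 72 h at 37 °C, 5% CO2. Viability by MTT, OD 540 nm after dissolving formazan in DMSO. Negative control DMSO 1%.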
# Trypanosoma cruzi [4] = assay: Growth inhibition of Trypanosoma cruzi Tulahuen amastigote forms infected in human THP1 cells at 20 uM after 48 hrs relative to control; type: functional; settings: THP-1, 48 h, read-out: GI; how it was run: as §1
# [5] = Cytotoxicity against human THP1 cells assessed as reduction in cell viability after 72 hrs by MTT assay; type: cell-based; settings: THP-1 cells
# How it was run: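 PMA-differentiated THP-1 cells exposed to serial dilutions from 15.6 to 500 µM for 72 h at 37 °C, 5% CO2. Viability by MTT reduction to formazan, dissolved in DMSO, OD 540 nm. Gives CC50.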
# [6] = Selectivity index, ratio of CC50 for human THP1 cells to IC50 for Trypanosoma cruzi Tulahuen amastigote forms infected in human THP1 cells; type: toxicity, cell-based; settings: read-out: Ratio CC50/IC50
# How it was run: (§2)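 Ratio of CC50 from the 72 h MTT assay in PMA-differentiated THP-1 cells to IC50 against intracellular amastigotes in THP-1 cells measured by CPRG read-out after 48 h.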
# Trypanosoma cruzi [7] = assay: Antitrypanosomal activity against Trypanosoma cruzi trypomastigote forms; type: functional
# Leishmania amazonensis [8] = assay: Growth inhibition of Leishmania amazonensis MHOM/BR/77/LTB0016 amastigote forms expressing beta-galactosidase infected in human THP1 cells at 100 uM after 48 hrs relative to control; type: functional; settings: for inhibition of growth at 100 µM: MHOM/BR/77/LTB0016, THP-1, 48 h, read-out: GI
# How it was run: (§3)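 THP-1 cells seeded at 4.0 × 10^4 cells/well and differentiated with PMA 100 ng/ml for 72 h. Promastigotes (4-day culture) opsonized 1 h at 34 °C in RPMI-1640 with 10% heat-inactivated human B+ serum. Infection at 10:1 parasite/cell for 3 h at 34 °C, washed, then 24 h for amastigote transformation. Compound treatment in triplicate for 48 h at 34 °C. Read-out: CPRG 100 µM with 0.1% NP-40, 16 h, OD 570/630 nm. Negative control DMSO 1%.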
# Leishmania amazonensis [9] = assay: Antileishmanial activity against Leishmania amazonensis MHOM/BR/77/LTB0016 amastigote forms expressing beta-galactosidase infected in human THP1 cells after 48 hrs; type: functional, cell-based; settings: MHOM/BR/77/LTB0016, THP-1, 48 h; how it was run: as §3
# Trypanothione reductase = Trypanothione reductase (Trypanosoma cruzi, UniProt P28593); assay: Inhibition of Trypanosoma cruzi trypanothione reductase expressed in Escherichia coli BL21(DE3) using T(S)2 as substrate incubated for 30 mins in presence of NADPH measured for 30 mins
# Sequence of Trypanothione reductase (P28593 whole entry): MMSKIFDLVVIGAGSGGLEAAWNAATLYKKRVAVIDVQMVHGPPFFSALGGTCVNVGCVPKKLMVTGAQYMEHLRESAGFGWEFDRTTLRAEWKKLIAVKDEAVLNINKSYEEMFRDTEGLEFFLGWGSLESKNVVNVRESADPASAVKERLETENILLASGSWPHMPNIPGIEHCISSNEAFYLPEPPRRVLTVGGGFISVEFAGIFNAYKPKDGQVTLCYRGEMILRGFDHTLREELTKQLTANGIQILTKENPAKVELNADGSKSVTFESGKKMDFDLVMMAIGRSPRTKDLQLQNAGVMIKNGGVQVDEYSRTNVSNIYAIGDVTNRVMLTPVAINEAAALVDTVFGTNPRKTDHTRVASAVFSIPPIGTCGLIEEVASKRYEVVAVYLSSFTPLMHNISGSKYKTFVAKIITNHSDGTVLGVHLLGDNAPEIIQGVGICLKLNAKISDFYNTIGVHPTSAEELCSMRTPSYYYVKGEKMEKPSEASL
# How it was run: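 Enzyme purified by affinity chromatography. Then T(S)2 1 µM and compound in DMSO added, 30 min at 27 °C, followed by further DTNB. A412 followed for 30 min. Negative control DMSO 1%.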
# Trypanosoma cruzi [10] = assay: Growth inhibition of Trypanosoma cruzi Tulahuen amastigote forms infected in human THP1 cells at 100 uM using compound after 1 week storage measured after 48 hrs; type: functional, cell-based
# [11] = Chemical stability in DMSO after 1 week by mass spectrometric analysis; type: physicochemical; settings: 168 h
# Leishmania amazonensis [12] = assay: Growth inhibition of Leishmania amazonensis MHOM/BR/77/LTB0016 amastigote forms expressing beta-galactosidase infected in human THP1 cells at 2 uM after 48 hrs relative to control; type: functional; settings: MHOM/BR/77/LTB0016, THP-1, 48 h, read-out: GI; how it was run: as §3
# [13] = Selectivity index, ratio of CC50 for human THP1 cells to IC50 for Leishmania amazonensis MHOM/BR/77/LTB0016 amastigote forms expressing beta-galactosidase infected in human THP1 cells; type: toxicity, cell-based; settings: read-out: Ratio CC50/IC50; how it was run: as §2
# Leishmania infantum = assay: Growth inhibition of Leishmania infantum MHOM/BR/74/PP75 amastigote forms expressing beta-galactosidase infected in human THP1 cells at 50 uM after 48 hrs relative to control; type: functional; settings: MHOM/BR/74/PP75, THP-1, 48 h, read-out: GI; how it was run: as §3
SMILES,IC50 (Leishmania amazonensis [9]),inhibition of growth at 100 µM (Trypanosoma cruzi [1]),IC50 (Trypanosoma cruzi [2]),Activity (Trypanosoma cruzi [3]),CC50 at 72 h [5],inhibition of growth at 100 µM (Leishmania amazonensis [8]),other results
COc1ccc(-c2cc(-c3ccc(CO)cc3)on2)cc1,,5.77%,> 100 µM,inactive,,,
O=C(Cn1ccnc1[N+](=O)[O-])NCc1ccccc1 [BENZNIDAZOLE],,,,,> 500 µM,,inhibition of growth at 20 µM (Trypanosoma cruzi [4]): 85.9%; selectivity ratio [6]: > 49.1
COc1ccc([C@H]2O[C@@H](c3ccc(OC)c(OC)c3)[C@@H](C)[C@@H]2C)cc1OC,,,,,,,IC50 (Trypanosoma cruzi [7]): 2300 nM
OC[C@H]1O[C@H](OCc2cc(-c3ccccc3)no2)[C@H](O)[C@@H](O)[C@@H]1O,> 100 µM,7.3%,> 100 µM,inactive,,4.57%,
OCc1cc(-c2ccc3c(c2)OCO3)no1,,1.95%,> 100 µM,inactive,,,
c1ccc(-c2cc(-c3ccc4c(c3)OCO4)no2)cc1,,64.8%,23 µM,inactive,> 500 µM,,selectivity ratio [6]: > 21.7; growth inhibition (GI) (Leishmania amazonensis [8]): inactive
O=[N+]([O-])c1ccc(-c2cc(-c3ccc(CO)cc3)on2)cc1,,15.9%,> 100 µM,inactive,,,
CC(=O)Nc1ccc(-c2cc(-c3ccccc3)no2)cc1,,0%,,inactive,,,
OCc1ccc(-c2cc(-c3ccccc3)no2)cc1,,7.01%,> 100 µM,inactive,,,
COc1ccc(-c2cc(-c3ccc(CO)cc3)on2)cc1OC,,14.2%,> 100 µM,inactive,,,
Nc1ccc(-c2cc(-c3ccccc3)no2)cc1,,73%,90.4 µM,inactive,407 µM,,selectivity ratio [6]: 4.5
CC(C)(C)OC(=O)Nc1ccc(-c2cc(-c3ccccc3)no2)cc1,,0%,,inactive,,,
O=C(O)c1cc(-c2ccccc2)no1,,0%,,inactive,,,
COc1ccc(-c2cc(CN=[N+]=[N-])on2)cc1,,60.4%,,inactive,< 15.6 µM,,growth inhibition (GI) (Trypanosoma cruzi [10]): inactive; Stability [11]: Unstable
COc1ccc(-c2cc(CO)on2)cc1OC,,0%,,inactive,,,
C[C@@H]1[C@H](O)[C@@H](C)/C=C/C=C/C=C/C=C/C=C/C=C/C=C/[C@H](O[C@@H]2O[C@H](C)[C@@H](O)[C@H](N)[C@@H]2O)C[C@@H]2O[C@](O)(C[C@@H](O)C[C@@H](O)[C@H](O)CC[C@@H](O)C[C@@H](O)CC(=O)O[C@H]1C)C[C@H](O)[C@H]2C(=O)O [AMPHOTERICIN B],0.14 µM,,,,27.9 µM,,inhibition of growth at 2 µM (Leishmania amazonensis [12]): 81.6%; selectivity ratio [13]: 199
OCc1ccc(-c2cc(-c3ccc(F)cc3)no2)cc1,,10.6%,> 100 µM,inactive,,,
COc1ccc(-c2cc(CO)on2)cc1,,9.32%,> 100 µM,inactive,,,
OCc1ccc(-c2cc(-c3ccc4c(c3)OCO4)no2)cc1,,65%,5.26 µM,inactive,70.2 µM,0%,selectivity ratio [6]: 13.3; IC50 (Trypanothione reductase): > 100 µM
OCc1cc(-c2ccccc2)no1,,7.57%,> 100 µM,inactive,,,
COc1cc([C@@H]2O[C@@H](c3cc(OC)c(OC)c(OC)c3)[C@H](C)[C@H]2C)cc(OC)c1OC [GRANDISIN],,,,,,,IC50 (Trypanosoma cruzi [7]): 3700 nM
CC(=O)OC[C@H]1O[C@H](OCc2cc(-c3ccccc3)no2)[C@H](OC(C)=O)[C@@H](OC(C)=O)[C@@H]1OC(C)=O,> 100 µM,1.16%,> 100 µM,inactive,,2.06%,

# Now from value to compound, other results behind:
IC50 (Leishmania amazonensis [9]),SMILES,inhibition of growth at 100 µM (Trypanosoma cruzi [1]),IC50 (Trypanosoma cruzi [2]),Activity (Trypanosoma cruzi [3]),CC50 at 72 h [5],inhibition of growth at 100 µM (Leishmania amazonensis [8]),other results
> 100 µM,CC(=O)OC[C@H]1O[C@H](OCc2cc(-c3ccc4c(c3)OCO4)no2)[C@H](OC(C)=O)[C@@H](OC(C)=O)[C@@H]1OC(C)=O,3.15%,> 100 µM,inactive,,2.05%,
> 100 µM,"c1ccc(-c2cc(-c3ccccc3)on2)cc1 [3,5-DIPHENYLISOXAZOLE]",29.4%,> 100 µM,inactive,,6.03%,
> 100 µM,OCc1cc(-c2ccc(F)cc2)no1,8.27%,> 100 µM,inactive,,3.35%,
> 100 µM,OC[C@H]1O[C@H](OCc2cc(-c3ccc4c(c3)OCO4)no2)[C@H](O)[C@@H](O)[C@@H]1O,2.93%,> 100 µM,inactive,,3.82%,
> 100 µM,CC(=O)OCc1ccc(-c2cc(-c3ccc4c(c3)OCO4)no2)cc1,47.6%,23.2 µM,inactive,> 500 µM,15.7%,selectivity ratio [6]: > 21.5
> 100 µM,Cc1ccc(-c2cc(-c3ccc4c(c3)OCO4)no2)cc1,81.7%,1.74 µM,inactive,81.3 µM,28.1%,selectivity ratio [6]: 46.7; IC50 (Trypanothione reductase): > 100 µM
> 100 µM,O=[N+]([O-])c1ccc(-c2cc(CO)on2)cc1,12.2%,> 100 µM,inactive,,4.98%,
5.08 µM,ClCc1ccc(-c2cc(-c3ccc4c(c3)OCO4)no2)cc1,95.8%,1.13 µM,inactive,182 µM,57.7%,selectivity ratio [6]: 161; selectivity ratio [13]: 35.8; inhibition of growth at 50 µM (Leishmania infantum): 9.01%; IC50 (Trypanothione reductase): > 100 µM
